Source: ChEMBL document CHEMBL2331267 (J Med Chem, 2013)
pEC50, pIC50, pKi: −log10 of the molar value.

Tests used:
Acid ceramidase [1] = target: T1, Acid ceramidase (Rattus norvegicus, UniProt Q6P7S1); assay: Inhibition of rat recombinant acid ceramidase expressed in human HEK293 cells using N-lauroylceramide as substrate incubated for 30 mins prior to substrate addition measured after 30 mins by LC/MS analysis; conditions: for pIC50: read-out: IC50
T1 sequence (Q6P7S1 whole entry): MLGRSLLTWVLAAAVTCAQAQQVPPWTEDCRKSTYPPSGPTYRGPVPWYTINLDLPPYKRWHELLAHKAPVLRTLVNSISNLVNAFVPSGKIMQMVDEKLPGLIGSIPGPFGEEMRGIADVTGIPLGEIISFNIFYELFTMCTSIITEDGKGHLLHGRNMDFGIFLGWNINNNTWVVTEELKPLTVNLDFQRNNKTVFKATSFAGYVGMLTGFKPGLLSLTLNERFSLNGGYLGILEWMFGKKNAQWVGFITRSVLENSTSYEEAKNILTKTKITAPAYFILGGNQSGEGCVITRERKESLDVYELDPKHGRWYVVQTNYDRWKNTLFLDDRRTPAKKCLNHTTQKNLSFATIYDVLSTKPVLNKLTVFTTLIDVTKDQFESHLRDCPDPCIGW
Outline: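 Rat AC from cell lysate: sucrose/Tris homogenate, 12000g pellet, freeze–thaw in PBS, 105000g supernatant. Enzyme (50 μg protein) preincubated 30 min, 37 °C, with inhibitor (final DMSO 1%) in pH 4.5 phosphate/citrate buffer with 0.1% NP-40, 150 mM NaCl, 3 mM DTT; 100 μM N-lauroylceramide, 30 min, 37 °C; lauric acid quantified by LC/MS against heptadecanoic acid standard.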

[2] = Antiproliferative activity against human SW403 cells after 72 hrs by MTT assay; assay type: functional, cell-based; conditions: SW-403, 72 h
Outline: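 SW403 cells exposed to compounds for 72 h; viability read by MTT reduction, n=4 per drug concentration; EC50 derived from concentration–response.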

[3] = Chemical stability of the compound in buffer at pH 4.5 after 30 mins by LC/MS analysis; assay type: physicochemical; conditions: read-out: Stability
[4] = Chemical stability of the compound in DMSO-d6 solution after 120 mins by LC/MS analysis; assay type: physicochemical; conditions: 2 h
Acid ceramidase [5] = target: T2, Acid ceramidase (Homo sapiens, UniProt Q13510); assay: Inhibition of acid ceramidase (unknown origin)
T2 sequence (Q13510 whole entry): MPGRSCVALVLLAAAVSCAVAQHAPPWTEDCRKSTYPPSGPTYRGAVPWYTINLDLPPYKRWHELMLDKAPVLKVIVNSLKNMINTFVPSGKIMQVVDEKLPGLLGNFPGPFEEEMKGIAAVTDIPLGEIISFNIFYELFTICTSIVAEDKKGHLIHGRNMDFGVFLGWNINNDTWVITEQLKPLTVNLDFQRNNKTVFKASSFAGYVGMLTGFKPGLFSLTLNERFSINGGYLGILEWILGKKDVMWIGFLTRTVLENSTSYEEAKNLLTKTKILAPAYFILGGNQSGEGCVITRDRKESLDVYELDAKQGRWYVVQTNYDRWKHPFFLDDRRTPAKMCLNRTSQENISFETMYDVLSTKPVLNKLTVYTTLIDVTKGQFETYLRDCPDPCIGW

Row | pIC50 (Acid ceramidase [1]) | SMILES | other results
1 | – | CCCCCCN(C)C(=O)n1ccc(=O)[nH]c1=O | IC50 (Acid ceramidase [1]; hek293): Not Active
2 | 5.84 | CCCCCCNC(=O)n1cc(C)c(=O)[nH]c1=O | –
3 | – | CCCCCCNC(=O)n1cc(C(F)(F)F)c(=O)[nH]c1=O | pIC50 (Acid ceramidase [1]; hek293): 7.92
4 | 6.13 | CCCCCCNC(=O)n1cc(CC)c(=O)[nH]c1=O | –
5 | – | CCCCCCNC(=O)n1cc(-c2ccccc2)c(=O)[nH]c1=O | pEC50 [2]: 4.62
6 | – | CCCCCCNC(=O)n1cc(C#N)c(=O)[nH]c1=O | remaining at 0.5 h [3]: 22%; IC50 (Acid ceramidase [1]; hek293): ND(Unstable)
7 | – | CCCCCCNC(=O)N1CCC(=O)NC1=O | IC50 (Acid ceramidase [1]; hek293): Not Active
8 | – | CCCCCCNC(=O)n1c(C)c(C)c(=O)[nH]c1=O | Stability [4]: Unstable; IC50 (Acid ceramidase [1]; hek293): ND(Unstable)
9 | – | CCCCCCNC(=O)n1c(Cl)cc(=O)[nH]c1=O | Stability [4]: Unstable; IC50 (Acid ceramidase [1]; hek293): ND(Unstable)
10 | 7.89 | CCCCCCNC(=O)n1cc(F)c(=O)n(C)c1=O | pEC50 [2]: 4.66
11 | 7.28 | CCCCCCNC(=O)n1ccc(=O)n(C)c1=O | –
12 | 7.74 | CCCCCCNC(=O)n1cc(F)c(=O)n(CC)c1=O | –
13 | 7.21 | CCCCCCNC(=O)n1cc(F)c(=O)n(CC2CC2)c1=O | –
14 | 7.68 | CCCCCCNC(=O)n1cc(F)c(=O)n(C(=O)C(C)C)c1=O | –
15 | 8.15 | CCCCCCNC(=O)n1cc(F)c(=O)n(C(=O)OC)c1=O | –
16 | 7.92 | CCCCCCNC(=O)n1cc(F)c(=O)n(C(=O)OCC)c1=O | –
17 | 7.80 | CCCCCCNC(=O)n1cc(F)c(=O)n(C(=O)OCC(C)C)c1=O | –
18 | 7.70 | CCCCCCNC(=O)n1cc(F)c(=O)n(C(=O)c2ccccc2)c1=O | –
19 | 5.07 | CCCCNC(=O)n1ccc(=O)[nH]c1=O | –
20 | 5.68 | CCCCCNC(=O)n1ccc(=O)[nH]c1=O | –
21 | 6.49 | CCCCCCCNC(=O)n1ccc(=O)[nH]c1=O | –
22 | 7.34 | CCCCCCCCNC(=O)n1cc(F)c(=O)[nH]c1=O | –
23 | 6.55 | CCCCCCCCNC(=O)n1ccc(=O)[nH]c1=O | pEC50 [2]: 4.70
24 | 6.33 | CCCCCCCCCNC(=O)n1ccc(=O)[nH]c1=O | –
25 | 8.40 | CCCCCCCCNC(=O)n1cc(F)c(=O)n(C(=O)OC)c1=O | –
26 | – | CCCCCCNC(=O)n1ccc(=O)[nH]c1=O | pIC50 (Acid ceramidase [1]; hek293): 6.37
27 | – | CCCCCCNC(=O)n1cc(F)c(=O)[nH]c1=O [CARMOFUR] | pIC50 (Acid ceramidase [1]; hek293): 7.54
28 | – | CCCCCCCC/C=C\CCCCCCCC(=O)NCCO [OLEOYLETHANOLAMIDE] | pKi (Acid ceramidase [5]): 3.30
